Laboratory results as given in ChEMBL document CHEMBL4118105, “High-Affinity Peptidomimetic Inhibitors of the DCN1-UBC12 Protein-Protein Interaction” (J Med Chem, 2018).
Non-standard residues stand in square brackets, D forms with d. Residues, ends and D or L forms follow the SMILES beside them. *: point of attachment. 2Nal = N[C@@H](Cc1ccc2ccccc2c1)C(=O)O; Isobutyryl = CC(C)C(=O)*; Propionyl = CCC(=O)*

Columns and labels:
DCN1-like protein 1 [1] = biological target: T1, DCN1-like protein 1 (Homo sapiens, UniProt Q96GG9); experiment: Displacement of (S)-N1-((19S,22S)-26-Amino-19-carbamoyl-1-(3',6'-dihydroxy-3-oxo-3H-spiro[isobenzofuran-1,9'-xanthen]-5-yl)-1,13,21-trioxo-5,8,11-trioxa-2,14,20-triazahexacosan-22-yl)-2-((2S,5S,8S,11S,14S,17S,20S,23S,26S)-2-(3-amino-3-oxopropyl)-5,20-bis(4-aminobutyl)-14-benzyl-23-((S)-sec-butyl)-11-(hydroxymethyl)-8,17-diisobutyl-26-(naphthalen-2-ylmethyl)-4,7,10,13,16,19,22,25,28-nonaoxo-3,6,9,12,15,18,21,24,27-nonaazanonacosanamido)pentanediamide from recombinant N-terminal His6-tagged human DCN1 (58 to 259 residues) expressed in Escherichia coli Rosetta2 cells after 30 mins by fluorescence polarization assay
DCN1-like protein 1 [2] = biological target: T1, DCN1-like protein 1; experiment: Binding affinity to biotin labeled recombinant N-terminal His6-tagged human DCN1 (58 to 259 residues) expressed in Escherichia coli Rosetta2 cells by biolayer interferometry analysis
Summary of the method: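 Recombinant human DCN1 (58–259) was biotinylated at a 1:1 molar ratio in PBS for 2 h at 4 °C, dialyzed, then loaded on super streptavidin sensors from a 10 μg/mL solution. Blocked streptavidin sensors served as reference.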

T1 sequence (Q96GG9 whole entry, the tested form may be a part): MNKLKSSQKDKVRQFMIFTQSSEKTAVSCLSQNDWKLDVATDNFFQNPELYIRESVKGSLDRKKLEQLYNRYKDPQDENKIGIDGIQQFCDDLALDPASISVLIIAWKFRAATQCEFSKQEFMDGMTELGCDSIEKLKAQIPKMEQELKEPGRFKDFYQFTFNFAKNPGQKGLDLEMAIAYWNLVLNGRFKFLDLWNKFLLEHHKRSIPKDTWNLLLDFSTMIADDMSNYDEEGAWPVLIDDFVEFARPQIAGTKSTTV

Compound | IC50 (DCN1-like protein 1 [1]) [nM] | Ki (DCN1-like protein 1 [1]) [nM] | Kd (DCN1-like protein 1 [2]) [nM]
CCC(=O)N[C@@H](Cc1nc2c(F)cccc2s1)C(=O)N[C@H](C(=O)N[C@@H](CCCCN)C(=O)NC(c1ccccc1)c1ccccc1)C1CCCC1 | 4920 | 1030 | 
CCC(=O)N[C@@H](Cc1nc2ccc(Cl)cc2s1)C(=O)N[C@H](C(=O)N[C@@H](CCCCN)C(=O)N[C@@H]1CCCc2ccccc21)C1CCCC1 |  |  | 8.3
CCC(=O)N[C@@H](Cc1ccc2ccccc2c1)C(=O)N[C@@H](CC(C)(C)C)C(=O)N[C@@H](CCCCN)C(=O)NC(c1ccccc1)c1ccccc1 |  | 42.9 | 
CCC(=O)N[C@@H](Cc1nc2ccc(Cl)cc2s1)C(=O)N[C@H](C(=O)N[C@@H](CCCCN(C)C)C(=O)N[C@@H]1CCOc2ccccc21)C1CCCC1 |  |  | 5.7

The next lines start with the values.

IC50 (DCN1-like protein 1 [1]) [nM] | Ki (DCN1-like protein 1 [1]) [nM] | Kd (DCN1-like protein 1 [2]) [nM] | Compound
5200 | 1100 |  | CCC(=O)N[C@@H](Cc1ccc2ccccc2c1)C(=O)N[C@H](C(=O)N[C@@H](CCCCN)C(=O)N[C@@H](CC(C)C)C(N)=O)[C@@H](C)CC (Propionyl-[2Nal]IKL-NH2)
 | 97 |  | CCC(=O)N[C@@H](Cc1ccc2ccccc2c1)C(=O)N[C@H](C(=O)N[C@@H](CCCCN)C(=O)NC(c1ccccc1)c1ccccc1)[C@@H](C)CC
16500 | 3500 |  | CC[C@H](C)[C@H](NC(=O)[C@H](Cc1ccc2ccccc2c1)NC(=O)C(C)C)C(=O)N[C@@H](CCCCN)C(=O)N[C@@H](CC(C)C)C(N)=O (Isobutyryl-[2Nal]IKL-NH2)
 | 54.4 | 37 | CCC(=O)N[C@@H](Cc1nc2ccc(F)cc2s1)C(=O)N[C@H](C(=O)N[C@@H](CCCCN)C(=O)NC(c1ccccc1)c1ccccc1)C1CCCC1
